Only some compounds are listed: those with a hit (about 2.3% of all), similar ones and a draw of the others.
EBV gp42 block: Epstein-Barr virus gp42 inhibitors, primary screen, biochemical, uHTS, fluorescence polarization; Glycoprotein 42 (Epstein-Barr virus (strain AG876)), Q1HVG2; Fluorescence polarization binding assay, mP read-out; actives 0.42% (n = 220,000); inhibition, % (tested at 21.74 µM); in the data active = inhibition above about 50%
Target sequence (Q1HVG2 whole entry, looked up): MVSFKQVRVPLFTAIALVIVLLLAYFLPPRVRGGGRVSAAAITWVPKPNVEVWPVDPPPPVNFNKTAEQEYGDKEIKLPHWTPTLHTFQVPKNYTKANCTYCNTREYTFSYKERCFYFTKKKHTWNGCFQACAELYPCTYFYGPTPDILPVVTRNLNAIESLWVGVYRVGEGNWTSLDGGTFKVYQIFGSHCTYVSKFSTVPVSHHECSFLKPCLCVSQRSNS
GPR7 antagonist: GPR7 receptor antagonists, primary screen, cell-based, fluorescence, single concentration. actives 1.1% (n = 290,000). inhibition, % at 4.4 µM. GPR7-expressing cells, fluorescence antagonist assay. Neuropeptides B/W receptor type 1 (Homo sapiens), P48145; in the data active = inhibition above about 16%, passing the limit was not always enough;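 also: cells stimulated with the agonist NPW; 0% = agonist with vehicle and 100% = vehicle without agonist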
Target sequence (P48145 whole entry, looked up): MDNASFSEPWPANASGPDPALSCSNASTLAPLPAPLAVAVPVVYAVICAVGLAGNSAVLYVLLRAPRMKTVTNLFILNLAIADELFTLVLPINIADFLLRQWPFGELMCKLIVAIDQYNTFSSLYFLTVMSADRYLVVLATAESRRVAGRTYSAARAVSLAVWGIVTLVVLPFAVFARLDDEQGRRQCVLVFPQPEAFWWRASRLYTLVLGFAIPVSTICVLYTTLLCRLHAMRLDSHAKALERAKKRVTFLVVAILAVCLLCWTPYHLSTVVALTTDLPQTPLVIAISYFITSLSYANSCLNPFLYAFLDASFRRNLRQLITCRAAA
EBNA-1 inhibitor: EBNA-1 DNA-binding inhibitors, primary screen, biochemical, fluorescence polarization; inhibition, % at 14.8 µM; actives 0.34% (n = 300,000); AID 1950, 2009; in the data active = inhibition above about 28%
HCV core dimer: inhibitors of HCV core protein dimerization, primary screen, biochemical, TR-FRET, high-throughput; TR-FRET GST/Flag-core106 dimerization, 1536-well; inhibition, % at 5 µM; actives 0.33% (n = 300,000); AID 1899, 2009;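 active = inhibition above the mean of all tested compounds plus 3 SD, set per screening campaign, cut at about 45% in these data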
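test system = GST/Flag-tagged HCV core106 proteins | probe or stimulus = Eu donor and XL665 acceptor anti-tag antibodies | times = compound-protein-antibody incubation 4 h at 22.5 °C | signal = TR-FRET, excitation 340 nm, emission 617 and 671 nm | measure = percent inhibition of core106 dimerization signal | controls = wells lacking GST-core106 and wells with excess unlabelled core106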
NS3 helicase inh: inhibitors of HCV NS3 helicase, primary screen, biochemical, Cy5 molecular beacon fluorescence; NS3 helicase DNA unwinding; Hepatitis C virus NS3 helicase; actives 0.56% (n = 290,000); AID 1800, 2009; inhibition, % at 10.9 µM;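 active = inhibition above the mean of all tested compounds plus 3 SD, set per campaign, cut at about 35% in these data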;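 also: 0% = DMSO wells and 100% = thioflavine S control wells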
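Material: hepatitis C virus NS3 helicase domain fragment enzyme; measured by: Cy5 fluorescence, 0 and 60 min reads; control set: DMSO and thioflavine S; incubation: 60 min unwinding reaction at 25 °C after ATP addition; read-out basis: % inhibition from 60/0 min fluorescence ratio, DMSO 0%, thioflavine S 100%; repeats: singlicate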
ZTA counter: blocks Epstein-Barr virus ZTA, an EBNA-1 counter-screen; P03206; ZTA-DNA binding, fluorescence polarization; inhibition, % at 11 µM; actives 0.15% (n = 320,000); AID 2234; in the data active = inhibition above about 33%
Numbers without * were called inactive.

Results for O=C(OC[C@H]1O[C@@H](OC(=O)c2cc(O)c(O)c(OC(=O)c3cc(O)c(O)c(O)c3)c2)[C@H](OC(=O)c2cc(O)c(O)c(OC(=O)c3cc(O)c(O)c(O)c3)c2)[C@@H](OC(=O)c2cc(O)c(O)c(OC(=O)c3cc(O)c(O)c(O)c3)c2)[C@@H]1OC(=O)c1cc(O)c(O)c(OC(=O)c2cc(O)c(O)c(O)c2)c1)c1cc(O)c(O)c(OC(=O)c2cc(O)c(O)c(O)c2)c1 ?
EBNA-1 inhibitor: 86*; HCV core dimer: -122; ZTA counter: 87*

Results for COc1ccc(C(c2nnnn2C2CCCC2)N2CCc3ccccc3C2)cc1OC (centres undefined) ?
EBV gp42 block: -11; GPR7 antagonist: 22*; NS3 helicase inh: -20

Results for CCOC(=O)C1(CC2CCCCO2)CCN(Cc2cc3ccccc3[nH]2)CC1 (centres undefined) ?
EBV gp42 block: -14; GPR7 antagonist: 96*; EBNA-1 inhibitor: -8; HCV core dimer: -6; NS3 helicase inh: -21; ZTA counter: -8

How did CC1CCC2(CC1)NC(=O)N(CC(=O)Nc1sc3c(c1C(N)=O)CCC3)C2=O (centres undefined) do in these assays?
EBV gp42 block: 31; GPR7 antagonist: 5; EBNA-1 inhibitor: -3; HCV core dimer: 52*; NS3 helicase inh: 0; ZTA counter: 1

Results for Cc1cc(=O)oc2c(CN3CCCC3)c(O)c(Cl)cc12 ?
GPR7 antagonist: 1; EBNA-1 inhibitor: 6; HCV core dimer: 1; NS3 helicase inh: 3; ZTA counter: -4

How did O=C(CCl)NN1C(=O)NC(c2ccccc2)(c2ccccc2)C1=O do in these assays?
GPR7 antagonist: -9; EBNA-1 inhibitor: 2; HCV core dimer: 11; NS3 helicase inh: -10; ZTA counter: 10

What do the screens show for `CCc1cc(CNC(=O)C2CCC(=O)N(Cc3ccc(Cl)cc3)C2)on1` (centres undefined)?
GPR7 antagonist: 2; EBNA-1 inhibitor: -3; HCV core dimer: -3; NS3 helicase inh: -4; ZTA counter: 3

What do the screens show for `Cc1ccc(S(=O)(=O)Cn2nnnc2C(CC(C)C)N2CCN(C3CCCC3)CC2)cc1` (centres undefined)?
GPR7 antagonist: 6; EBNA-1 inhibitor: 3; HCV core dimer: 0; NS3 helicase inh: -15; ZTA counter: 19

How did CC1(C)Cc2c(C#N)c(N3CCN(C(=O)c4ccccc4)CC3)nc(-c3ccco3)c2CS1 do in these assays?
EBV gp42 block: -12; GPR7 antagonist: -5; EBNA-1 inhibitor: -1; HCV core dimer: 87*; NS3 helicase inh: 23; ZTA counter: 16

What do the screens show for `O=C(/C=C/c1ccccc1)C1C(=O)c2ccccc2C1=O`?
EBV gp42 block: -19; GPR7 antagonist: -19; EBNA-1 inhibitor: -1; HCV core dimer: -4; NS3 helicase inh: 25; ZTA counter: 16

What do the screens show for `COC(=O)C1C(=O)C2=C(CC1C)Nc1ccccc1NC2c1ccc(C)s1` (centres undefined)?
EBV gp42 block: -9; GPR7 antagonist: -6; EBNA-1 inhibitor: 2; HCV core dimer: -16; NS3 helicase inh: 10; ZTA counter: 0

What do the screens show for `CCc1noc(C)c1C(=O)Nc1ccc(-c2nnc3n2CCCCC3)cc1`?
EBNA-1 inhibitor: 1; HCV core dimer: 3; ZTA counter: 10

Results for Cc1cccc(-c2noc(CCCC(=O)Nc3ccc(C(N)=O)cc3)n2)c1 ?
EBV gp42 block: -16; GPR7 antagonist: 3; EBNA-1 inhibitor: 7; HCV core dimer: 4; NS3 helicase inh: 0; ZTA counter: -6

What do the screens show for `Fc1ccc([C@@H]2CCNC[C@H]2COc2ccc3c(c2)OCO3)cc1`?
EBV gp42 block: -13; GPR7 antagonist: 32*; EBNA-1 inhibitor: 11; HCV core dimer: -12; NS3 helicase inh: -43; ZTA counter: -22

Results for O=C(CCN1C(=O)COc2ccccc21)NCc1ccco1 ?
EBV gp42 block: 53*; GPR7 antagonist: 18; EBNA-1 inhibitor: -9; HCV core dimer: -2; NS3 helicase inh: 5; ZTA counter: -4

What do the screens show for `O=S(=O)(Nc1nc2ccccc2nc1-[n+]1cccc(N=C([O-])c2ccccc2Cl)c1)c1ccccc1`?
EBV gp42 block: 74*; GPR7 antagonist: -1; EBNA-1 inhibitor: -8; HCV core dimer: 11; NS3 helicase inh: 10; ZTA counter: 2

How did CCc1nnc(NC(=O)CSc2nnc(Cc3cc(=O)[nH]c(=O)[nH]3)n2-c2cccc(OC)c2)s1 do in these assays?
EBV gp42 block: -12; GPR7 antagonist: 17*; EBNA-1 inhibitor: -3; HCV core dimer: -10; NS3 helicase inh: 18; ZTA counter: -25

How did CCCCOc1ccc(C(=O)N2CCN(c3ncccn3)CC2)cc1 do in these assays?
GPR7 antagonist: -10; EBNA-1 inhibitor: 1; HCV core dimer: -6; NS3 helicase inh: -3; ZTA counter: 3

Results for NS(=O)(=O)c1ccc(CCN=C(NS(=O)(=O)c2cccs2)c2ccccc2)cc1 ?
EBV gp42 block: -5; GPR7 antagonist: -9; EBNA-1 inhibitor: -1; HCV core dimer: -6; NS3 helicase inh: -6; ZTA counter: 13

How did COC(=O)c1c(Cl)c2n3ccccc3c(C)c(-c3ccccc3)c-2c1C(=O)OC do in these assays?
EBV gp42 block: 97*; GPR7 antagonist: 2; EBNA-1 inhibitor: -2; HCV core dimer: -12; NS3 helicase inh: 12; ZTA counter: -16

Results for NS(=O)(=O)c1ccc(NC(=O)COC(=O)CCNC(=O)NC23CC4CC(CC(C4)C2)C3)cc1 ?
EBV gp42 block: -30; GPR7 antagonist: 17*; EBNA-1 inhibitor: 4; HCV core dimer: -4; NS3 helicase inh: -2; ZTA counter: -17

What do the screens show for `CC(C)(C)C(=O)NC(=S)NNC(=O)C(c1ccccc1)c1ccccc1`?
EBV gp42 block: -4; GPR7 antagonist: 90*; EBNA-1 inhibitor: 4; HCV core dimer: 2; NS3 helicase inh: 0; ZTA counter: -7

What do the screens show for `Cc1sc(NC(=O)c2sc3nc4c(C)cccc4cc3c2N)c(C#N)c1C`?
EBV gp42 block: 9; GPR7 antagonist: -3; EBNA-1 inhibitor: 17; HCV core dimer: 47*; NS3 helicase inh: 28; ZTA counter: -2

How did CNC(=O)c1ccc(NC(=O)c2cc(S(=O)(=O)N(C)C)ccc2N2CCCC2)cc1 do in these assays?
ZTA counter: 6

How did CCN(CC)S(=O)(=O)c1ccc2[nH]c(=O)cc(C(=O)Nc3cccc(C(C)=O)c3)c2c1 do in these assays?
EBV gp42 block: -9; GPR7 antagonist: 0; EBNA-1 inhibitor: -4; HCV core dimer: -4; NS3 helicase inh: -5; ZTA counter: -10

Results for O=C(NCc1ccco1)C(=O)NCC1OCCN1S(=O)(=O)c1ccc(F)cc1 (centres undefined) ?
EBV gp42 block: 11; GPR7 antagonist: -10; EBNA-1 inhibitor: 5; HCV core dimer: 20; NS3 helicase inh: 6; ZTA counter: -2

How did COc1cc(OC)c(N(C)S(=O)(=O)c2cccc(C(=O)NC(C)C3CC4CCC3C4)c2)cc1Cl (centres undefined) do in these assays?
EBV gp42 block: -14; GPR7 antagonist: -11; EBNA-1 inhibitor: -13; HCV core dimer: 5; NS3 helicase inh: -4; ZTA counter: -8

What do the screens show for `CN(C)c1ccc(/C=C/c2nc3ccccc3c(=O)n2-c2ccc(C(=O)O)cc2)cc1`?
GPR7 antagonist: 17; EBNA-1 inhibitor: 8; HCV core dimer: 17; NS3 helicase inh: -16; ZTA counter: 14

Source: PubChem (several laboratories)
